PHOSPHO1 inh – PHOSPHO1 (human) inhibition. inhibition, % at 13.3 µM. 290,000 tested, 1.1% active. recombinant PHOSPHO1, absorbance phosphatase assay. Q8TCT1. AID 1565; in the data active = inhibition above about 60%
Target sequence (Q8TCT1 whole entry, looked up): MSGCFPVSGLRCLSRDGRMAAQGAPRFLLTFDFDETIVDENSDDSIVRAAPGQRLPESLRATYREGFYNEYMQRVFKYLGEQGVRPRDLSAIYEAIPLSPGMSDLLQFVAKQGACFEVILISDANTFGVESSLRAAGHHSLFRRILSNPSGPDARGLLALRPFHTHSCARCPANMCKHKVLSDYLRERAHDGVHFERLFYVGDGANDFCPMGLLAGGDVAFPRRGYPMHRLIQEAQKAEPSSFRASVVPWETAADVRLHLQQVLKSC
HCV NS3 hel inh – inhibitors of Hepatitis C virus NS3 helicase | NS3 helicase DNA unwinding, Cy5 molecular beacon fluorescence | inhibition, % at 10.9 µM | 290,000 tested, 0.56% active | AID 1800;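 active = inhibition above the mean of all tested compounds plus 3 SD, set per campaign, cut at about 35% in these data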;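 also: 0% = DMSO wells and 100% = thioflavine S control wells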
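assay system = NS3 helicase fragment of HCV | buffer or medium = MOPS pH 6.5, MgCl2, DTT, Tween20, BSA | timing = 60 min unwinding reaction at 25 °C after ATP addition | signal = Cy5 beacon fluorescence read at start and 1 h | read-out basis = % inhibition of unwinding | control set = low DMSO, high thioflavine S at 110 µM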
IMP-1 inhibitor – inhibitors of Pseudomonas aeruginosa IMP-1 metallo-beta-lactamase; AID 1556; 290,000 tested, 0.45% active; purified IMP-1, nitrocefin hydrolysis, epi-absorbance fluorescence; inhibition, % at 5.6 µM;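 active = inhibition above the mean plus 3 SD of all compounds in the same screening run, cut at about 4.5% in these data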;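 also: 0% = IMP-1 with DMSO and 100% = DMSO wells lacking enzyme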
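Material – recombinant IMP-1 enzyme, purified · Amount – IMP-1 0.2 nM before substrate addition · Medium – HEPES buffer pH 7.1 with ZnSO4 and Brij 35 · Timing – 25 °C, 15 min preincubation, 25 min reaction · Measured by – plate fluorescence quenching by hydrolysis product, ex 480/em 530 nm · Read-out – percent enzyme inhibition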
UBC9 SUMO inh – SUMOylation inhibition | P63279 | HTRF SUMOylation assay, SAE1/SAE2 + UBC9, in vitro | inhibition, % at 35 µM | 290,000 tested, 0.36% active | AID 2006; in the data active = inhibition above about 50%, passing the limit was not always enough
Target sequence (P63279 whole entry, looked up): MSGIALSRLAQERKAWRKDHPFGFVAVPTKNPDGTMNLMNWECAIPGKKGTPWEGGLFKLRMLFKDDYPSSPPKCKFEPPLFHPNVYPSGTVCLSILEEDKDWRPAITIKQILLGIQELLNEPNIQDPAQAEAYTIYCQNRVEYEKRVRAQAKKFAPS
VIM-2 inhibitor – blocks Pseudomonas aeruginosa VIM-2 metallo-beta-lactamase; purified VIM-2, nitrocefin hydrolysis, epi-absorbance fluorescence; inhibition, % at 5.6 µM; 290,000 tested, 0.89% active;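 active = inhibition above the mean of all tested compounds plus 3 SD, cutoff set per screening run, cut at about 7.5% in these data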;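 also: red hydrolysis product quenches plate fluorescence so inhibitors raise well fluorescence; 0% = enzyme with DMSO and 100% = DMSO without enzyme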
HCV core dimer – blocks dimerization of HCV core protein; TR-FRET GST/Flag-core106 dimerization, 1536-well; 300,000 tested, 0.33% active; inhibition, % at 5 µM;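 active = inhibition above the mean of all tested compounds plus 3 SD, set per screening campaign, cut at about 45% in these data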
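Assay system – GST-tagged and Flag-tagged HCV core protein residues 1-106 · Quantity – core106 proteins, GST 13.5 nM and Flag 17 nM · Benchmarks – unlabelled core106 and no-GST-core106 wells · Read-out basis – percent inhibition of core106 dimerization signal · Detection – time-resolved FRET, ex 340 nm, em 617 and 671 nm · Schedule – 4 h at 22.5 °C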
NS3 helicase cf – confirmation of Hepatitis C virus NS3 helicase inhibitors | shares compounds with HCV NS3 hel inh | NS3 helicase DNA unwinding, Cy5 molecular beacon fluorescence | inhibition, % at 10.9 µM | 1,600 tested, 31% active;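 active = inhibition above the mean of all tested compounds plus 3 SD, cutoff set per campaign, cut at about 36% in these data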
DNA FID counter – counter-screen for HCV NS3 helicase inhibitors: DNA intercalator displacement; shares compounds with HCV NS3 hel inh; DNA fluorescent intercalator displacement, fluorescence; inhibition, % at 7.9 µM; 1,600 tested, 4% active; AID 1945; in the data active = inhibition above about 37%;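 also: 0% = vehicle and 100% = reference compound; higher means more displacement of ethidium bromide from the DNA hairpin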
FID counter DR – displaces fluorescent intercalator from DNA, HCV helicase counter-screen | shares compounds with HCV NS3 hel inh | fluorescent intercalator displacement from DNA, fluorescence | IC50, µM | 120 tested, under 10 active; call rule not given here
* marks the source's active call; other numbers are inactive results; · = no result given. A selection: hits, their analogues and other compounds. The true share with any hit is near 3.1%.

SMILES	PHOSPHO1 inh	HCV NS3 hel inh	IMP-1 inhibitor	UBC9 SUMO inh	VIM-2 inhibitor	HCV core dimer	NS3 helicase cf	DNA FID counter	others
Cc1ccccc1-n1c(C)cc(/C=C2/C(=O)NC(=O)N(Cc3ccco3)C2=O)c1C	24	40*	0	20	-1	29	4	-15
C=CCN1C(=O)/C(=C/c2ccc(Br)s2)C(=O)NC1=S	-2	46*	4	-2	1	-9	68*	9
Cc1ccc(N2C(=O)/C(=C/c3ccc(CN(CCC#N)S(C)(=O)=O)o3)C(=O)NC2=S)cc1C	-56	44*	-1	-2	-3	51*	66*	24
COc1ccccc1/C=C1/C(=N/O)C2CCN1CC2	-3	-1	0	2	-2	4	·	·
O=C1Nc2ccc(Br)cc2C(c2ccc(Cl)cc2)=NC1O (configuration not stated)	11	-5	-2	17	-3	·	·	·
CCOc1cc(C2C(C#N)=C(N)Oc3c2c(=O)oc2ccccc32)ccc1OC(=O)c1cccs1 (configuration not stated)	3	22	-3	10	-2	28	·	·
CN(C)C1C(=O)C(C(N)=O)=C(O)C2(O)C(=O)C3=C(O)c4c(O)cccc4C(C)(O)C3C(O)C12 (configuration not stated)	-6	96*	0	32	0	-9	10	19
CCN1C(=O)N(CC)C(=O)C2(Cc3ccccc3N3CCN(c4ccccc4)CC32)C1=O (configuration not stated)	-38	45*	-3	-6	-2	6	-20	-32
O=C(N/N=C/c1c(O)n(CCC2=CCCCC2)c(=S)[nH]c1=O)c1ccccc1	3	40*	-4	-48	-1	18	99*	4	FID counter DR=>79
O=C1NC(=O)N(c2ccc(Cl)cc2)C(=O)/C1=C\c1ccc(Sc2nc3ccccc3[nH]2)o1	-13	44*	-7	5	-1	23	76*	-7
Cc1cc(/C=C2\C(=O)NC(=O)N(Cc3ccccc3Cl)C2=O)c(C)n1-c1ccc(C(=O)O)cc1	17	32	-3	25	0	11	·	·
O=C(CCc1nc(-c2ccccc2F)no1)N1CCC2(CC1)OCCO2	-8	-1	-1	-41	-2	-3	·	·
Cc1ccc(-c2nc(N(C)C3CCN(C)CC3)c3ccccc3n2)cc1	-2	38*	-3	10	11*	-1	17	84*
CNC(C)(C)Cc1ccccc1	·	·	·	·	·	-3	·	·
COc1cc(C)c(CN2CCN(c3ccccc3)CC2)cc1C	9	-13	-4	-4	-2	0	·	·
COc1ccc(CC(=O)Nc2ccc3c(C(F)(F)F)cc(=O)oc3c2)cc1OC	-24	59*	-3	-4	0	-1	-13	-21
Cc1ccc(-n2c(C)cc(/C=C3/C(=O)NC(=O)N(Cc4ccco4)C3=O)c2C)cc1	6	63*	-2	5	-3	21	8	-20
N#CCP(=S)(c1ccccc1)c1ccccc1	-5	-11	-2	-18	2	-15	·	·
O=C1NC(=O)C(=Cc2ccc(Sc3ccccc3)o2)C(=O)N1	20	9	0	18	1	6	·	·

From PubChem BioAssay
